This is an account of results in PubChem BioAssay AID492951 (Molecular Libraries Program, Specialized Chemistry Center, …, 2010).

The target of the test is Hexokinase-4 (Homo sapiens) (UniProt P35557). The test can be described thus: hGlck enzyme activity off-target inhibitors – biochemical, recombinant hGlck, counter-screen for TbHK1 inhibitor project (AID 492951). The conditions noted are these: G6PDH-coupled NADH absorbance 340 nm, at 10 µM. The method in brief: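 Test system: purified recombinant human glucokinase (HK4) with G6PDH coupling enzyme / Reagent: 20 mM glucose as reaction starter, plus 1 mM ATP / Timing: 10 min room-temperature compound-enzyme preincubation before glucose addition / Measured by: A340 of NADH / Repeats: three replicates per compound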
Chain of Hexokinase-4 (Homo sapiens) (P35557 whole entry, looked up): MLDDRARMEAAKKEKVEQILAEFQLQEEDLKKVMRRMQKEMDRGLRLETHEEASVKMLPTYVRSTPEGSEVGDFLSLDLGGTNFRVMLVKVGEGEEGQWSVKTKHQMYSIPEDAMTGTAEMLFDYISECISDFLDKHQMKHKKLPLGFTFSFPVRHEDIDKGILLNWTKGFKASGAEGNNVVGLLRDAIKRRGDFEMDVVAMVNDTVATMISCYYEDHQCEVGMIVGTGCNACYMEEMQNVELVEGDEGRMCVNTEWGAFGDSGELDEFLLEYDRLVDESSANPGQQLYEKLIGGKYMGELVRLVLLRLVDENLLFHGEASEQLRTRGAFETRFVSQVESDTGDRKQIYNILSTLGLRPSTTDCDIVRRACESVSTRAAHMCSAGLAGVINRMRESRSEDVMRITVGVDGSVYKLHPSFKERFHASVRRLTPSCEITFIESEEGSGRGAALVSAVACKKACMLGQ

Structures are written as SMILES. Activity calls are given as the source filed them.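 How the source made its calls: active means inhibition above 10%; inactive means the rest.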

Regarding `O=C1CCN(C(=O)Nc2cc(Cl)ccc2C(=O)O)CC1`, the result was inactive.

For `O=c1ccsn1-c1ccccc1`, the result was inactive.
